Test results published in ChEMBL document CHEMBL1137665, “Antistaphylococcal activity of CG400549, a new experimental FabI inhibitor, compared with that of other agents” (2007).
Converted amounts (≈) assume the structure as drawn.

Columns and labels:
Assay type in all cases: functional
[1] = test system: Staphylococcus aureus; test: Antimicrobial activity against methicillin-resistant Staphylococcus aureus by agar dilution CLSI method
Method in brief: (§1)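 CLSI agar dilution MIC against S. aureus clinical isolates. Calcium was added to the medium for daptomycin testing. Vancomycin plates were read after a full 24-h incubation.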

[2] = test system: Staphylococcus aureus; test: Antimicrobial activity against panton-valentine leukocidin-negative community-acquired methicillin-resistant Staphylococcus aureus 481 by agar dilution CLSI method; method in brief: as §1
[3] = test system: Staphylococcus aureus; test: Antimicrobial activity against vancomycin-resistant Staphylococcus aureus 510 Hershey by agar dilution CLSI method
Method in brief: (§2)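 Agar dilution MIC per CLSI methodology; calcium supplemented for daptomycin testing; vancomycin plates read after a full 24-h incubation.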

[4] = test system: Staphylococcus aureus; test: Antimicrobial activity against panton-valentine leukocidin-negative community-acquired methicillin-resistant Staphylococcus aureus 481 after 14 passages with daptomycin measured after 10 antibiotic-free subculture by multi-step resistance selection technique
Method in brief: (§3)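 Mutants from multistep daily serial passage in subinhibitory drug were then subcultured daily 10 times on antibiotic-free medium. MIC was redetermined after these subcultures to assess stability. Clone identity was checked by pulsed-field gel electrophoresis.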

[5] = test system: Staphylococcus aureus; test: Antimicrobial activity against panton-valentine leukocidin-negative community-acquired methicillin-resistant Staphylococcus aureus 481 after 37 passages with Linezolid measured after 10 antibiotic-free subculture by multi-step resistance selection technique; method in brief: as §3
[6] = test system: Staphylococcus aureus; test: Antimicrobial activity against panton-valentine leukocidin-negative community-acquired methicillin-resistant Staphylococcus aureus 481 after 16 passages with quinupristin-dalfopristin measured after 10 antibiotic-free subculture by multi-step resistance selection technique; method in brief: as §3
[7] = test system: Staphylococcus aureus; test: Antimicrobial activity against panton-valentine leukocidin-positive community-acquired methicillin-resistant Staphylococcus aureus 490 after 17 passages with CG400549 measured after 10 antibiotic-free subculture by multi-step resistance selection technique
Method in brief: (§4)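 Multistep-selected mutants (daily passage at subinhibitory drug levels) then subcultured 10 times daily on antibiotic-free medium; MIC redetermined afterwards and compared with the MIC recorded at the end of selection; clone identity to parent checked by pulsed-field gel electrophoresis.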

[8] = test system: Staphylococcus aureus; test: Antimicrobial activity against panton-valentine leukocidin-positive community-acquired methicillin-resistant Staphylococcus aureus 490 after 14 passages with daptomycin measured after 10 antibiotic-free subculture by multi-step resistance selection technique; method in brief: as §4
[9] = test system: Staphylococcus aureus; test: Antimicrobial activity against panton-valentine leukocidin-positive community-acquired methicillin-resistant Staphylococcus aureus 490 after 22 passages with Linezolid measured after 10 antibiotic-free subculture by multi-step resistance selection technique; method in brief: as §4
[10] = test system: Staphylococcus aureus; test: Antimicrobial activity against panton-valentine leukocidin-positive community-acquired methicillin-resistant Staphylococcus aureus 490 after 23 passages with quinupristin-dalfopristin measured after 10 antibiotic-free subculture by multi-step resistance selection technique; method in brief: as §4
[11] = test system: Staphylococcus aureus; test: Antimicrobial activity against vancomycin-intermediate Staphylococcus aureus 504 after 14 passages with CG400549 measured after 10 times antibiotic-free subculture by multi-step resistance selection technique; method in brief: as §4
[12] = test system: Staphylococcus aureus; test: Antimicrobial activity against vancomycin-intermediate Staphylococcus aureus 504 after 22 passages with Linezolid measured after 10 times antibiotic-free subculture by multi-step resistance selection technique; method in brief: as §4
[13] = test system: Staphylococcus aureus; test: Antimicrobial activity against vancomycin-resistant Staphylococcus aureus 509 Michigan after 14 passages with CG400549 measured after 10 antibiotic-free subculture by multi-step resistance selection technique; method in brief: as §4
[14] = test system: Staphylococcus aureus; test: Antimicrobial activity against vancomycin-resistant Staphylococcus aureus 509 Michigan after 20 passages with daptomycin measured after 10 antibiotic-free subculture by multi-step resistance selection technique; method in brief: as §4
[15] = test system: Staphylococcus aureus; test: Antimicrobial activity against vancomycin-resistant Staphylococcus aureus 509 Michigan after 18 passages with quinupristin-dalfopristin measured after 10 antibiotic-free subculture by multi-step resistance selection technique; method in brief: as §4
[16] = test system: Staphylococcus aureus; test: Antimicrobial activity against methicillin and vancomycin-resistant Staphylococcus aureus 510 after single-step resistance selection by agar dilution CLSI method
Method in brief: (§5)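 Single-step selection on drug-containing agar across 10 strains (2 MSSA, 8 MRSA, including VRSA and VISA). Colonies arising on confluent background growth were retested by CLSI agar dilution MIC. Resistance was defined as an MIC more than 4× the parent MIC.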

[17] = test system: Staphylococcus aureus; test: Antimicrobial activity against vancomycin-resistant Staphylococcus aureus 510 Hershey after 14 passages with CG400549 measured after 10 antibiotic-free subculture by multi-step resistance selection technique; method in brief: as §4
[18] = test system: Staphylococcus aureus; test: Antimicrobial activity against vancomycin-resistant Staphylococcus aureus 510 Hershey after 18 passages with daptomycin measured after 10 antibiotic-free subculture by multi-step resistance selection technique; method in brief: as §4
[19] = test system: Staphylococcus aureus; test: Antimicrobial activity against vancomycin-resistant Staphylococcus aureus 510 Hershey after 14 passages with quinupristin-dalfopristin measured after 10 antibiotic-free subculture by multi-step resistance selection technique; method in brief: as §4
[20] = test system: Staphylococcus aureus; test: Antimicrobial activity against methicillin-resistant Staphylococcus aureus 547 by agar dilution CLSI method; method in brief: as §1
[21] = test system: Staphylococcus aureus; test: Antimicrobial activity against vancomycin-intermediate Staphylococcus aureus 555 Hershey by agar dilution CLSI method; method in brief: as §2
[22] = test system: Staphylococcus aureus; test: Antimicrobial activity against methicillin-susceptible Staphylococcus aureus 540 by agar dilution CLSI method; method in brief: as §1
[23] = test system: Staphylococcus aureus; test: Antimicrobial activity against methicillin-susceptible Staphylococcus aureus 543 by agar dilution CLSI method; method in brief: as §1
[24] = test system: Staphylococcus aureus; test: Antimicrobial activity against methicillin-resistant Staphylococcus aureus 525 after 20 passages with daptomycin measured after 10 antibiotic-free subculture by multi-step resistance selection technique; method in brief: as §3
[25] = test system: Staphylococcus aureus; test: Antimicrobial activity against methicillin-resistant Staphylococcus aureus 525 after 16 passages with quinupristin-dalfopristin measured after 10 antibiotic-free subculture by multi-step resistance selection technique; method in brief: as §3
[26] = test system: Staphylococcus aureus; test: Antimicrobial activity against methicillin-resistant Staphylococcus aureus 547 after 21 passages with quinupristin-dalfopristin measured after 10 antibiotic-free subculture by multi-step resistance selection technique; method in brief: as §3
[27] = test system: Staphylococcus aureus; test: Antimicrobial activity against vancomycin-intermediate Staphylococcus aureus 555 Hershey after 14 passages with CG400549 measured after 10 antibiotic-free subculture by multi-step resistance selection technique; method in brief: as §4
[28] = test system: Staphylococcus aureus; test: Antimicrobial activity against methicillin-susceptible Staphylococcus aureus 540 after 24 passages with daptomycin measured after 10 antibiotic-free subculture by multi-step resistance selection technique; method in brief: as §3
[29] = test system: Staphylococcus aureus; test: Antimicrobial activity against methicillin-susceptible Staphylococcus aureus 540 after 36 passages with Linezolid measured after 10 antibiotic-free subculture by multi-step resistance selection technique; method in brief: as §3
[30] = test system: Staphylococcus aureus; test: Antimicrobial activity against methicillin-susceptible Staphylococcus aureus 540 after 16 passages with quinupristin-dalfopristin measured after 10 antibiotic-free subculture by multi-step resistance selection technique; method in brief: as §3
[31] = test system: Staphylococcus aureus; test: Antimicrobial activity against methicillin-susceptible Staphylococcus aureus 543 after 15 passages with Linezolid measured after 10 antibiotic-free subculture by multi-step resistance selection technique; method in brief: as §3
[32] = test system: Staphylococcus aureus; test: Antimicrobial activity against methicillin-resistant vancomycin-intermediate Staphylococcus aureus 555 after single-step resistance selection by agar dilution CLSI method; method in brief: as §5
[33] = test system: Staphylococcus aureus; test: Antimicrobial activity against methicillin-resistant vancomycin-intermediate Staphylococcus aureus 504 after single-step resistance selection by agar dilution CLSI method; method in brief: as §5
[34] = test system: Staphylococcus aureus; test: Antimicrobial activity against methicillin-resistant Staphylococcus aureus 490 after single-step resistance selection by agar dilution CLSI method; method in brief: as §5
[35] = test system: Staphylococcus aureus; test: Antimicrobial activity against methicillin-resistant Staphylococcus aureus 525 after single-step resistance selection by agar dilution CLSI method; method in brief: as §5
[36] = test system: Staphylococcus aureus; test: Antimicrobial activity against methicillin-resistant Staphylococcus aureus 547 after single-step resistance selection by agar dilution CLSI method; method in brief: as §5
[37] = test system: Staphylococcus aureus; test: Antimicrobial activity against methicillin-susceptible Staphylococcus aureus 540 after single-step resistance selection by agar dilution CLSI method; method in brief: as §5

| SMILES | MIC50 [1] [µg/mL] | MIC90 [1] [µg/mL] | MIC [2] [µg/mL] | MIC [3] [µg/mL] | MIC [4] [µg/mL] | MIC [5] [µg/mL] | MIC [6] [µg/mL] | MIC [7] [µg/mL] | MIC [8] [µg/mL] | MIC [9] [µg/mL] | MIC [10] [µg/mL] | MIC [11] [µg/mL] | MIC [12] [µg/mL] | MIC [13] [µg/mL] | MIC [14] [µg/mL] | MIC [15] [µg/mL] | MIC [16] [µg/mL] | MIC [17] [µg/mL] | MIC [18] [µg/mL] | MIC [19] [µg/mL] | also measured |
| --- | --- | --- | --- | --- | --- | --- | --- | --- | --- | --- | --- | --- | --- | --- | --- | --- | --- | --- | --- | --- | --- |
| Cc1c(N)cccc1Cn1ccc(OCCc2cccs2)cc1=O [CG-400549] | 0.25 (≈ 0.734 µM) | 0.25 (≈ 0.734 µM) | 0.25 (≈ 0.734 µM) | 0.25 (≈ 0.734 µM) | 0.25 (≈ 0.734 µM) | 0.125 (≈ 0.367 µM) | 0.25 (≈ 0.734 µM) | 8 (≈ 23.5 µM) | 0.25 (≈ 0.734 µM) | 0.25 (≈ 0.734 µM) | 0.125 (≈ 0.367 µM) | 2 (≈ 5.87 µM) | 0.25 (≈ 0.734 µM) | > 64 | 1 (≈ 2.94 µM) | 1 (≈ 2.94 µM) | 0.125 (≈ 0.367 µM) | 4 (≈ 11.7 µM) | 0.125 (≈ 0.367 µM) | 0.25 (≈ 0.734 µM) | MIC [20]: 0.125 µg/mL (≈ 0.367 µM); MIC [21]: 0.25 µg/mL (≈ 0.734 µM); MIC [22]: 0.125 µg/mL (≈ 0.367 µM); MIC [23]: 0.125 µg/mL (≈ 0.367 µM); MIC [24]: 0.125 µg/mL (≈ 0.367 µM); MIC [25]: 0.125 µg/mL (≈ 0.367 µM); MIC [26]: 0.125 µg/mL (≈ 0.367 µM); MIC [27]: 2 µg/mL (≈ 5.87 µM); MIC [28]: 0.125 µg/mL (≈ 0.367 µM); MIC [29]: 0.125 µg/mL (≈ 0.367 µM); MIC [30]: 0.125 µg/mL (≈ 0.367 µM); MIC [31]: 0.125 µg/mL (≈ 0.367 µM); MIC [32]: 0.125 µg/mL (≈ 0.367 µM); MIC [33]: 0.125 µg/mL (≈ 0.367 µM); MIC [34]: 0.125 µg/mL (≈ 0.367 µM); MIC [35]: 0.125 µg/mL (≈ 0.367 µM); MIC [36]: 0.125 µg/mL (≈ 0.367 µM); MIC [37]: 0.125 µg/mL (≈ 0.367 µM) |
| CCCCCCCCCC(=O)N[C@@H](Cc1c[nH]c2ccccc12)C(=O)N[C@H](CC(N)=O)C(=O)N[C@@H](CC(=O)O)C(=O)N[C@@H]1C(=O)NCC(=O)N[C@@H](CCCN)C(=O)N[C@@H](CC(=O)O)C(=O)N[C@H](C)C(=O)N[C@@H](CC(=O)O)C(=O)NCC(=O)N[C@H](CO)C(=O)N[C@@H]([C@H](C)CC(=O)O)C(=O)N[C@@H](CC(=O)c2ccccc2N)C(=O)O[C@@H]1C | 0.5 (≈ 0.309 µM) | 0.5 (≈ 0.309 µM) | 1 (≈ 0.617 µM) | 1 (≈ 0.617 µM) | 8 (≈ 4.94 µM) | 1 (≈ 0.617 µM) | 1 (≈ 0.617 µM) | 1 (≈ 0.617 µM) | 4 (≈ 2.47 µM) | 1 (≈ 0.617 µM) | 1 (≈ 0.617 µM) | 1 (≈ 0.617 µM) | 1 (≈ 0.617 µM) | 1 (≈ 0.617 µM) | 4 (≈ 2.47 µM) | 1 (≈ 0.617 µM) | 0.5 (≈ 0.309 µM) | 1 (≈ 0.617 µM) | 4 (≈ 2.47 µM) | 0.5 (≈ 0.309 µM) | MIC [20]: 1 µg/mL (≈ 0.617 µM); MIC [21]: 16 µg/mL (≈ 9.87 µM); MIC [22]: 1 µg/mL (≈ 0.617 µM); MIC [23]: 1 µg/mL (≈ 0.617 µM); MIC [24]: 2 µg/mL (≈ 1.23 µM); MIC [25]: 1 µg/mL (≈ 0.617 µM); MIC [26]: 1 µg/mL (≈ 0.617 µM); MIC [27]: 8 µg/mL (≈ 4.94 µM); MIC [28]: 2 µg/mL (≈ 1.23 µM); MIC [29]: 2 µg/mL (≈ 1.23 µM); MIC [30]: 2 µg/mL (≈ 1.23 µM); MIC [31]: 2 µg/mL (≈ 1.23 µM); MIC [32]: 0.5 µg/mL (≈ 0.309 µM); MIC [33]: 0.5 µg/mL (≈ 0.309 µM); MIC [34]: 0.5 µg/mL (≈ 0.309 µM); MIC [35]: 0.5 µg/mL (≈ 0.309 µM); MIC [36]: 0.5 µg/mL (≈ 0.309 µM); MIC [37]: 0.5 µg/mL (≈ 0.309 µM) |
